Data reported in article PMC7485388 (ACS chemical biology, 2017).
Entries after “also recorded” stand apart in the source; their conditions may differ.

How the values were obtained:
EphB1 T697G = target: T1, EphB1 T697G (Homo sapiens, UniProt P54762, T697G); test: EphB1 autophosphorylation in transfected HEK293 cells; assay type: cell-based
T1 sequence (P54762 18-984 T697G): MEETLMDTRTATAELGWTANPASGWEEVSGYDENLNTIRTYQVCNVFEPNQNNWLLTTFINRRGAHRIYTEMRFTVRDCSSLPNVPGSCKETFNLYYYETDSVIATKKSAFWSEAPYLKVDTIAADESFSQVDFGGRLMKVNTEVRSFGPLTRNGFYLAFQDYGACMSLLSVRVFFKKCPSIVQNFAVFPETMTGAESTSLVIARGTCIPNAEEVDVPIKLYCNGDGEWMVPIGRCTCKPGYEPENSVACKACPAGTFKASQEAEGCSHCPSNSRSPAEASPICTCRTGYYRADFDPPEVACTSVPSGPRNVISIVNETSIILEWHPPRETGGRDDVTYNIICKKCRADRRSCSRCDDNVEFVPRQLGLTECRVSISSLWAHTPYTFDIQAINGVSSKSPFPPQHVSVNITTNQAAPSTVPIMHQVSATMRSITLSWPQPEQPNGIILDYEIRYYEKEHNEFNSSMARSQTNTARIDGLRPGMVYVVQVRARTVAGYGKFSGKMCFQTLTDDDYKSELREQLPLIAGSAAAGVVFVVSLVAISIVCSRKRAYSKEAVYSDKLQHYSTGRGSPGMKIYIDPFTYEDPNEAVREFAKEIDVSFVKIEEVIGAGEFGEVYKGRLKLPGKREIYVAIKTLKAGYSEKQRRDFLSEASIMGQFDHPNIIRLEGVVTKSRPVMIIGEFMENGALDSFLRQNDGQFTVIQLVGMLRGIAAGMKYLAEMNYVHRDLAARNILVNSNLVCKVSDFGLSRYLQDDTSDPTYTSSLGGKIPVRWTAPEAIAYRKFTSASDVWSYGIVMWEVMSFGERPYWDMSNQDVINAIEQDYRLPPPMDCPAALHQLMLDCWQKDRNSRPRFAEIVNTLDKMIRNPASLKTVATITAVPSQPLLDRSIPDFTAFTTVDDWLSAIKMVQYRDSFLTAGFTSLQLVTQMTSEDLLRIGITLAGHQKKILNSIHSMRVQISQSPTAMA
Summary of the method: (§1)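 HEK293 cells transfected with Eph kinase variants were exposed to a range of test compound concentrations. Lysate protein was quantified by BCA and normalized before Western blotting. Blots were probed for phospho-EphB, total EphB1 or EphB3, and β-actin, giving autophosphorylation relative to total receptor.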

EphB3 WT = test: EphB3 autophosphorylation in HEK293 cells co-expressing EphB3 WT; assay type: cell-based, human; details: 100 nM; HEK293 co-expressing EphB3 WT and EphB1 T697G; ephrin-B2 stimulation
Summary of the method: as §1

autophosphorylation of EphB1 T697G (EphB1 T697G; 100 nM, HEK293 co-expressing EphB3 WT and EphB1 T697G, ephrin-B2 stimulation): abolished | selectivity factor between the two EphB1 mutants (T697G over G703C) (EphB1 T697G; in cells): ~ 500
SMILES: Cc1cccc(Cc2nn(C(C)(C)C)c3ncnc(N)c23)c1 [3MB-PP1]
inhibition of the three EphB1 alleles in cells (EphB1 T697G; 100 nM, HEK293, tested on WT, G703C, T697G): only inhibited the analog-sensitive allele; also recorded: only inhibited EphB1^T697G | autophosphorylation of EphB3 WT (EphB3 WT): little effect
